# Legend:
# C57BL/6J mice = experiment: Hyperinsulinemic-euglycemic clamp in lean C57BL/6J mice; type: in vivo, mouse
# In short: (§1)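 Lean C57BL/6J or db/db mice given a jugular vein catheter 5–6 days beforehand; treated with test compound and fasted overnight. 2 h hyperinsulinemic-euglycemic clamp run in awake mice with human insulin (150 mU/kg prime, then 2.5 mU/kg/min). Tissue uptake in gastrocnemius and epididymal WAT from 2-[14C]DG-6-phosphate, separated by ion-exchange, and the plasma 2-[14C]DG profile. n = 5–6 mice/group.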
# db/db mice [1] = experiment: Hyperinsulinemic-euglycemic clamp in db/db mice; type: in vivo, mouse
# In short: as §1
# [2] = system: polymerase II (Pol II) binding to the TXNIP promoter; experiment: Chromatin immunoprecipitation of Pol II in INS-1 cells; type: cell-based, rat; details: ChIP
# In short: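 INS-1 cells crosslinked in 1% formaldehyde/PBS for 15 min, then quenched with glycine. Lysed in SDS/Triton buffer, pH 8.1, with protease inhibitors, and sonicated (10 × 30 s pulses). 500 µg precleared lysate incubated with 4 µg anti-Pol II antibody or control IgG overnight at 4°C; 1/10 kept as input. Complexes captured on Protein A-Sepharose for 3 h, then washed in lysis, wash, LiCl and TE buffers. Regions probed: E-box, upstream TXNIP and IRS2 site. n = 3 independent experiments.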
# human TXNIP promoter = type: cell-based; details: INS-1 cells, 25 mM glucose, 5 μM, 24 h
# In short: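 INS-1 cells transfected with SV40-E-box or SV40-Control firefly plasmid (0.4 µg/mL) plus pRL-TK renilla control (10 ng/mL). After 18 h, switched to 5 mM glucose for 6 h, then to 25 mM glucose. Treated with or without 5 µM test compound for 24 h. Read by dual-luciferase assay; n = 6 independent experiments.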
# db/db mice [3] = experiment: Oral treatment of obese, diabetic db/db mice; type: in vivo, mouse
# [4] = system: TXNIP expression in human islets; type: cell-based
# In short: (§2)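 INS-1 cells, C57BL/6J mouse islets (collagenase XI-isolated) or human islets (at least three donors, same-donor controls) kept overnight in 5 mM glucose RPMI 1640. Then incubated 24 h in 25 mM glucose RPMI 1640 with or without 1 µM test compound. TXNIP and related mRNAs measured by qRT-PCR; n = 6 (INS-1) or 3 (mouse islets) independent experiments.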
# [5] = system: primary mouse hepatocytes; experiment: Hepatocyte glucose output; type: cell-based
# In short: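 Hepatocytes were isolated from male C57BL/6J, liver-specific GcgR-knockout or Txnip-deficient mice and plated on collagen at 3 × 10^5 cells/well in serum-free DMEM. After 4 h attachment, they were treated 24h with graded test-compound concentrations. For the last 6h, cells were washed twice in PBS and placed in serum-, glucose- and phenol red-free DMEM, with or without lactate (10 mM) and/or glucagon (100 nM). Medium glucose was read colorimetrically and normalized to total protein; n = 3–4 mice.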
# TXNIP-deficient mice = experiment: SRI-37330 treatment of TXNIP-deficient mice; type: in vivo, mouse
# [6] = system: TXNIP expression in primary mouse islets; experiment: TXNIP expression by qPCR in primary mouse islets at high glucose; type: cell-based; details: 25 mM glucose, 1 μM, 24 h
# In short: as §2
# [7] = Cellular cytotoxicity assay; type: cell-based; details: in vitro
# [8] = system: primary mouse hepatocytes; experiment: Hepatocyte cAMP production; type: cell-based
# In short: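 Primary hepatocytes came from anesthetized lean chow-fed male C57BL/6J mice, liver-specific glucagon receptor knockout mice, or Txnip-deficient mice. They were plated on collagen at 3 × 10^5 cells/well in serum-free DMEM and left 4 h to attach. Medium was then changed and cells were exposed to graded test-compound concentrations with glucagon for 24h. Cells were washed twice in PBS and harvested in 0.1M HCl. Intracellular cAMP was measured by direct immunoassay; n = 3 independent experiments.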
# αTC1-6 alpha cells = experiment: Alpha cell glucagon expression and secretion; type: cell-based, mouse; details: αTC1-6 cells
# In short: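 αTC1-6 mouse alpha cells grown in DMEM with 10% FBS, 16.7 mM glucose, 1 mM sodium pyruvate and 15 mM HEPES at 37°C, 5% CO2. Cells exposed to 5 µM test compound or vehicle for 1 h. Low-glucose secretion run at 1.67 mM glucose. Secreted glucagon measured by mouse glucagon ELISA; protein measured by BCA assay.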
# [9] = Off-target liability panel; details: currently available panel
# [10] = system: human islet gene expression; experiment: RNA sequencing of human islets; type: cell-based; details: 25 mM glucose, 1 μM
# In short: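 Human islets (IIDP; same-donor controls) held overnight at 5 mM glucose, then 24 h at 25 mM glucose with or without 1 µM test compound. RNA extracted with miRNeasy. Libraries prepared as TruSeq stranded mRNA and sequenced single-end at about 43 million reads/sample.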
# [11] = system: TXNIP protein levels in INS-1 cells; experiment: TXNIP protein immunoblotting in INS-1 cells; type: cell-based, rat; details: 24h
# In short: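 Rat INS-1 beta-like cells were grown at 37°C in humidified 5% CO2. Whole-cell protein extracts were prepared and protein was quantified by BCA assay. Equal protein amounts were loaded per lane for TXNIP immunoblotting.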
# [12] = Plasma concentration and oral bioavailability in mice; type: in vivo, mouse
# [13] = GcgR−/−L hepatocytes, glucagon present
structure (smiles),measurement,setting,value
"CS(=O)(=O)NCC1CCCN(c2ncnc3ccc(C(F)(F)F)cc23)C1 (stereo not shown) [SRI-37330, N-((1-(6-(trifluoromethyl)quinazolin-4-yl)piperidin-3-yl)methyl)methanesulfonamide]",glucose infusion rates,C57BL/6J mice; lean C57BL/6J mice,comparable between groups
same,hepatic insulin action,C57BL/6J mice; lean C57BL/6J mice,comparable between groups
same,insulin-stimulated glucose uptake in white adipose tissue,"C57BL/6J mice; lean C57BL/6J mice, epididymal",comparable between groups
same,insulin-stimulated glucose uptake in skeletal muscle,"C57BL/6J mice; lean C57BL/6J mice, gastrocnemius",comparable between groups
same,basal hepatic glucose production,C57BL/6J mice; lean awake C57BL/6J mice,significantly downregulated
same,insulin sensitivity,C57BL/6J mice; lean awake C57BL/6J mice,no alteration in insulin sensitivity
same,basal hepatic glucose production,db/db mice [1],significantly lower basal hepatic glucose production
same,glucose infusion rate,db/db mice [1],not significantly different
same,hepatic insulin action,db/db mice [1],not significantly different
same,insulin-stimulated glucose uptake in skeletal muscle,db/db mice [1],remained unchanged
same,insulin-stimulated glucose uptake in white adipose tissue,db/db mice [1],remained unchanged
same,Pol II binding to the E-box motif region of the TXNIP promoter,[2],effectively inhibited
same,Pol II binding to upstream TXNIP promoter region and to IRS2 site,[2],but not to an upstream TXNIP promoter region or to an established Pol II binding site
same,effect on heterologous SV40 promoter coupled with the TXNIP E-box motif,human TXNIP promoter,confer SRI-37330 responsiveness
same,hepatic steatosis (liver histology),db/db mice [3]; db/db mice,dramatically improved the severe steatosis
same,alpha cell mass,"db/db mice [3]; db/db mice, islet morphometry","small, but significant decline in alpha cell mass"
same,alpha cell number,"db/db mice [3]; db/db mice, islet morphometry",clear trend towards lower alpha cell number
same,beta cell mass and number,"db/db mice [3]; db/db mice, islet morphometry",remained unchanged
same,fasting blood glucose,"db/db mice [3]; db/db mice, oral",significantly downregulated
same,fasting serum glucagon,"db/db mice [3]; db/db mice, oral",significant downregulate
same,fasting serum insulin,"db/db mice [3]; db/db mice, oral",remained unchanged
same,body weight,"db/db mice [3]; db/db mice, oral, 4 weeks",did not affect body weights
same,non-fasting blood glucose,"db/db mice [3]; db/db mice, oral, 4 weeks",decreased significantly within 3 days of starting SRI-37330 treatment and returned to euglycemic levels
same,effectiveness by oral gavage twice a day,"db/db mice [3]; obesity-induced diabetes, gavage 12 h apart",confirmed its effectiveness in obesity- as well as STZ-induced diabetes
same,expression of other arrestin genes ARRB1 and ARRDC3 and of thioredoxin,"[4]; human islets, qRT-PCR, negative controls",not affected
same,TXNIP expression in the context of high glucose,"[4]; isolated human islets, 25 mM glucose, 1 μM, 24 h",significantly inhibit TXNIP expression
same,hepatocyte glucose output,[5]; [13],no longer able to inhibit hepatocyte glucose output or cAMP production
same,glucose output,"[5]; primary hepatocytes of TXNIP-deficient mice, glucagon present",maintained its ability to block glucose output and glucagon-induced cAMP production
same,basal or stimulated glucose output in the absence of glucagon,"[5]; wild-type primary hepatocytes, 24h, no substrate or lactate",did not affect basal or stimulated glucose output
same,glucose homeostasis and serum glucagon,TXNIP-deficient mice,no longer able to further improve glucose homeostasis or lower serum glucagon levels
same,serum glucagon levels,TXNIP-deficient mice,even elevated
same,TXNIP expression in the context of high glucose,[6],significantly inhibit TXNIP expression
same,cytotoxicity,[7],no cytotoxicity
same,cAMP production,[8]; [13],no longer able to inhibit hepatocyte glucose output or cAMP production
same,glucagon-induced cAMP production,[8]; primary hepatocytes of TXNIP-deficient mice,maintained its ability to block glucose output and glucagon-induced cAMP production
same,glucagon-induced production of cAMP,"[8]; wild-type primary hepatocytes, 24h, glucagon",significantly downregulated in a dose-dependent manner
same,glucagon content,"αTC1-6 alpha cells; 5 μM, 1h",did not lower proglucgon gene expression or glucagon content
same,glucagon secretion,"αTC1-6 alpha cells; 5 μM, 1h",significantly lower glucagon secretion
same,proglucagon gene expression,"αTC1-6 alpha cells; 5 μM, 24 h",did not lower proglucgon gene expression or glucagon content
same,glucagon secretion in the context of low glucose,αTC1-6 alpha cells; 1.67 mM glucose,no effect on glucagon secretion
same,glucagon secretion maximally stimulated by arginine and norepinephrine,"αTC1-6 alpha cells; arginine 20 mM, norepinephrine 10 μM",no longer able to inhibit glucagon secretion
same,off-target liabilities,[9],lack of off-target liabilities
same,BCL2L1 expression,[10]; confirmed by qRT-PCR,upregulated
same,CTGF expression,[10]; confirmed by qRT-PCR,upregulated
same,IGF-1R expression,[10]; confirmed by qRT-PCR,upregulated
same,MAFA expression,[10]; confirmed by qRT-PCR,upregulated
same,MLXIPL expression,[10]; confirmed by qRT-PCR,downregulated
same,NLRP1 expression,[10]; confirmed by qRT-PCR,lower expression
same,general transcription,"[10]; three donors, 24 h, RNA sequencing",does not inhibit general transcription
same,TXNIP protein levels,[11],inhibited TXNIP protein levels in a dose-dependent manner
same,average plasma concentration,"[12]; mice, 100 mg/kg/day in the drinking water",5 µmol/L
same,oral bioavailability,"[12]; mouse, in vivo, po",orally bioavailable
